The data set in a line: Toxicity liver stage against HepG2, at 10uM. The format is cell-based. The arrangement: test concentration 10 uM, cell line HepG2-A16-CD81EGFP. As to conditions: human, HepG2-A16-CD81EGFP cells; read-out: INHIBITION
The method, boiled down:
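Uninfected HepG2-A16-CD81EGFP cells, 3 × 10^3 per well, 1536-well, plated on prespotted compound at 10 μM final, parasite-free screening media added to match infected plates; puromycin 10 μM positive, DMSO 0.5% negative; run in parallel with 48 h PbLuc assay at 37 °C, 5% CO2; viability by CellTiter-Glo luminescence, normalized to controls.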

As to `O=C(Cc1ccccn1)N1CCN(CC2CC2)c2ncccc2C1`, the cytotoxicity at 10 µM worked out at 1.34%.

`NC(=O)C1=NN2C(=NS(=O)(=O)c3ccccc32)N1`: the cytotoxicity at 10 µM was found to be 7.58%.

For the compound `CN(C)S(=O)(=O)c1ccc2c(c1)N(Cc1nccn1C)CCC2`, the cytotoxicity at 10 µM amounted to 2.26%.

`O=C(Cc1c(F)cccc1F)N1CCN(CC(=O)N2CCCC2)CC1`: the cytotoxicity at 10 µM stood at 4.57%.

As to `CCc1nc(CCn2cc(-c3nccn3C)nn2)no1`, the cytotoxicity at 10 µM was -55.3%.

Turning to `Cn1nc(C(=O)NC2CC(C)(C)NC(C)(C)C2)cc1NC(=O)C1CC1`, the cytotoxicity at 10 µM was determined as 0.754%.

As to `CC(C)(C)c1nc(CNC(=O)N2CCc3ccccc3C2CO)no1` (centres undefined), the cytotoxicity at 10 µM amounted to 6.56%.

As for `CC(C)n1cnnc1C1CCCN(S(=O)(=O)CCCF)C1` (centres undefined), the cytotoxicity at 10 µM is 7.39%.

On to `O=C(CCNc1ncccn1)N1CCC(Nc2cccnn2)CC1`, for which the cytotoxicity at 10 µM is -12.9%.

On to `Cc1ncc(C(=O)N2CCCN(Cc3ccccc3F)CC2)c(O)n1`, for which the cytotoxicity at 10 µM was 0.903%.

For the compound `O=C(c1ccc[nH]1)N1CCC(c2nccn2Cc2ccncc2)CC1`, the cytotoxicity at 10 µM is -16.8%.

For the compound `N#Cc1ncn(CCS(=O)(=O)c2ccc(Cl)cc2)n1`, the cytotoxicity at 10 µM is -6.74%.

For the compound `Oc1ccc(Cl)cc1CNCc1ccccc1C(F)(F)F`, the cytotoxicity at 10 µM stood at 2.67%.

Regarding `O=C(NCCc1noc(C2CCCC2)n1)c1cn2ccsc2n1`, the cytotoxicity at 10 µM was -0.454%.

For `CNS(=O)(=O)CC(=O)N1CCC(c2ccc(F)c(F)c2)CC1`, the cytotoxicity at 10 µM was determined as 0.696%.

In the case of `O=C(NCC1(CO)CC1)c1ccccc1F`, the cytotoxicity at 10 µM came out at 9.99%.

Take `COC[C@H]1CCCN1c1nccc(-c2cnn(-c3ccccc3C)c2)n1`: the cytotoxicity at 10 µM worked out at 8.63%.

With `CCOC(=O)NC(CNC(=O)c1cc(Cl)ccn1)CC(C)C` (centres undefined), the cytotoxicity at 10 µM is 5.38%.

As for `CSCC(=O)N[C@H]1CN(CC2CCOCC2)C[C@@H]1c1ccccc1`, the cytotoxicity at 10 µM is -3.97%.

On to `CN(c1ncccc1CNS(=O)(=O)N1CCOCC1)C1CCCCC1`, for which the cytotoxicity at 10 µM worked out at 6.39%.

Consider `O=C(NCc1ccco1)c1cc[n+]([O-])cc1`, for which the cytotoxicity at 10 µM was 3.33%.

Turning to `O=C(C1CC(F)(F)C1)N1C[C@@H]2CN(Cc3ccoc3)CCO[C@@H]2C1`, the cytotoxicity at 10 µM stood at 7.81%.

Regarding `CNC(=O)COc1ccc(CNc2c(Cl)cccc2C#N)cc1`, the cytotoxicity at 10 µM was -55.9%.

In the case of `Cc1nnc(N2CCOC(C)C2)c(C#N)c1C` (centres undefined), the cytotoxicity at 10 µM was -11.7%.

Turning to `O=C(c1cnccn1)N1CCN2C[C@H](OCc3ccccc3F)C[C@H]2C1`, the cytotoxicity at 10 µM is -2.16%.

For the compound `COCCn1cc(NC(=O)NC(C)Cc2c(F)cccc2F)cn1` (centres undefined), the cytotoxicity at 10 µM was -4.5%.

Regarding `Cc1ccc(C(=O)N2CC[C@@]3(C[C@@H](NS(C)(=O)=O)CCO3)C2)s1`, the cytotoxicity at 10 µM is -73.9%.

Turning to `COCCCNc1ncc(-c2cccc(F)c2)c(-c2nccn2C)n1`, the cytotoxicity at 10 µM stood at 8.97%.

With `Cc1noc(C)c1-c1cncc(C2CCCN2Cc2c[nH]cn2)n1` (centres undefined), the cytotoxicity at 10 µM was -12.4%.

Turning to `O=C(c1ccsc1)N1CCN2C[C@H](OCc3cccnc3)C[C@H]2C1`, the cytotoxicity at 10 µM stood at 0.59%.

As to `Cc1cc(-c2ccc(C(=O)O)cc2)nc(C2CCN(C(C)C)CC2)n1`, the cytotoxicity at 10 µM was -26.3%.

On to `CSCCCn1ccnc1-c1cccc(C#N)c1`, for which the cytotoxicity at 10 µM was -13.3%.

In the case of `O=S(=O)(C/C=C/c1ccccc1)Cc1nc(C2CC2)no1`, the cytotoxicity at 10 µM is -12.4%.

As for `COc1cccc(CNC(C)Cn2cccn2)c1OC` (centres undefined), the cytotoxicity at 10 µM was -4.84%.

In the case of `Cc1nc(CNC(=O)Nc2cc(C(F)(F)F)c[nH]c2=O)cs1`, the cytotoxicity at 10 µM came out at 0.868%.

`Cc1ccc(C(=O)NS(=O)(=O)c2ccccc2F)c(=O)[nH]1`: the cytotoxicity at 10 µM was -5.53%.

In the case of `COc1ccc(N2CCC(NC(=O)c3ccc(C#N)cc3)CC2)cc1`, the cytotoxicity at 10 µM is -14.7%.

Consider `Cc1ccccc1CSc1nc(N)cc(N2CC[C@@H](O)C2)n1`, for which the cytotoxicity at 10 µM was 0.28%.

As to `CC(C)(C)n1cc(C(=O)N2CCN(Cc3ccsc3)CC2)cn1`, the cytotoxicity at 10 µM is -5.79%.

These data come from ChEMBL document CHEMBL4513216, “Probing the Open Global Health Chemical Diversity Library for Multistage-Active Starting Points for Next-Generation Antimalarials” (ACS Infect Dis, 2020).
